# Measurements reported in ChEMBL document CHEMBL4339237, “Bulbiferates A and B: Antibacterial Acetamidohydroxybenzoates from a Marine Proteobacterium, Microbulbifer sp” (2019).
# Calls of active or inactive are those of the source. The calls are words filed in the database; no cut-off is given here.
# What was measured:
# Escherichia coli [1] = assay: Antibacterial activity against Escherichia coli ATCC 25922 incubated for 18 hrs by dilution antimicrobial susceptibility test; assay type: functional; settings: ATCC 25922, 18 h
# In short: (§1)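 Broth dilution susceptibility method for aerobic bacteria in 96-well plates. Compounds dissolved in DMSO and serially diluted to 10 concentrations (0.5–256 μg/mL). Geneticin served as positive control for E. coli and vancomycin for MSSA. Tested in duplicate, with eight untreated media controls per plate. Incubated 18 h at 33 °C. MIC taken as lowest concentration preventing visible growth.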
# Staphylococcus aureus [2] = assay: Antibacterial activity against methicillin-sensitive Staphylococcus aureus ATCC 25913 incubated for 18 hrs by dilution antimicrobial susceptibility test; assay type: functional; settings: ATCC 25913, 18 h; in short: as §1
# Staphylococcus aureus [3] = assay: Antibacterial activity against methicillin-sensitive Staphylococcus aureus ATCC 25913 by agar diffusion assay; assay type: functional
# Escherichia coli [4] = assay: Antibacterial activity against Escherichia coli ATCC 25922 by agar diffusion assay; assay type: functional
# Staphylococcus aureus [5] = assay: Antibacterial activity against methicillin-resistant Staphylococcus aureus ATCC 33591 by agar diffusion assay; assay type: functional, organism-based
SMILES,MIC (Staphylococcus aureus [2]),MIC (Escherichia coli [1]),diameter of the inhibition zone (DIZ) (Staphylococcus aureus [3]),diameter of the inhibition zone (DIZ) (Escherichia coli [4]),Activity (Staphylococcus aureus [5])
CN[C@@H]1[C@@H](O)[C@@H](O[C@@H]2[C@@H](O)[C@H](O[C@H]3O[C@H]([C@H](C)O)[C@@H](O)[C@H](O)[C@H]3N)[C@@H](N)C[C@H]2N)OC[C@]1(C)O,–,0.25 µg/mL,–,–,–
CCCCCCCCCCCOC(=O)c1ccc(O)c(NC(C)=O)c1,> 200 µg/mL,> 200 µg/mL,5 mm,5 mm,inactive
CCCCCCCCCCOC(=O)c1ccc(O)c(NC(C)=O)c1,> 200 µg/mL,> 200 µg/mL,10 mm,6 mm,inactive

# The next lines start with results.
MIC (Staphylococcus aureus [2]),SMILES,MIC (Escherichia coli [1]),diameter of the inhibition zone (DIZ) (Staphylococcus aureus [3]),diameter of the inhibition zone (DIZ) (Escherichia coli [4]),Activity (Staphylococcus aureus [5])
> 200 µg/mL,CCCCCCCCCCCCCCOC(=O)c1ccc(O)c(NC(C)=O)c1,> 200 µg/mL,–,–,–
> 200 µg/mL,CCCCCCCCOC(=O)c1ccc(O)c(NC(C)=O)c1,> 200 µg/mL,5 mm,inactive,–
> 200 µg/mL,COC(=O)c1ccc(O)c(NC(C)=O)c1,> 200 µg/mL,7 mm,inactive,–
